Assay results collected from several papers.
Lines come from different studies, so protocols differ.
Target: Serine/threonine-protein kinase MARK2 (MARK2, Homo sapiens, UniProt Q7KZI7)

With O=C(NCCCNc1nc(Nc2cccc(NC(=O)N3CCCC3)c2)ncc1Br)C1CCC1 the remaining activity was 2% (enzyme activity, inhibitor, radiometric; 1 µM).
For COc1cc(/C=C/C(=O)CC(=O)/C=C/c2ccc(O)c(OC)c2)ccc1O, the activity vs control was 78% (enzyme activity, inhibitor; 1 µM).
With O=C(NCCCNc1nc(Nc2cccc(CN3CCOCC3)c2)ncc1C1CC1)C1CCC1 the remaining activity was 4% (enzyme activity, inhibitor, radiometric; 1 µM).
With CNC(=O)c1cc(Oc2ccc(NC(=O)Nc3ccc(Cl)c(C(F)(F)F)c3)cc2)ccn1 the inhibition was 26% (enzyme activity, inhibitor; 10 µM).
FC(F)c1nc2ccccc2n1-c1nc(N2CCOCC2)nc(N2CCOCC2)n1 has a remaining activity of 87% (enzyme activity, inhibitor; 10 µM).
For Cc1cc(-n2nc(Cc3cc(F)cc(C(F)(F)F)c3)nc2C)ccc1C(N)=O, the remaining binding was 89% (cell-free assay, competition with immobilised ligand; 1 µM).
CNc1cc(Oc2cc(C(=O)Nc3cc(N4CCN(C)CC4)cc(C(F)(F)F)c3)ccc2C)ncn1 gave an inhibition of -25.4% (target engagement in cells, inhibitor, chemoproteomics; Huh-7; 1 µM).
The remaining binding of O=C(N[C@H]1CCCCC/C=C\C2C[C@@]2(C(=O)O)NC(=O)[C@@H]2C[C@@H](Oc3ccncc3)CN2C1=O)OC1CCCC1 (stereo partly shown) is reported as 81% (binding, competition with immobilised ligand; 1 µM).
The remaining signal of N#CCCc1ccc2c(c1)-c1[nH]c3ccc([N+](=O)[O-])cc3c1CC(=O)N2 is reported as 65.5% (cell-free assay; 0.5 µM).
The remaining binding of CO[C@H]1CC[C@H](CNc2ccc(S(=O)(=O)NC(=O)c3ccc(N4CCN(CC5=C(c6ccc(Cl)cc6)CC(C)(C)CC5)CC4)cc3Oc3cnc4[nH]ccc4c3)cc2[N+](=O)[O-])CC1 is reported as 100% (cell-free assay, competition with immobilised ligand; 1 µM).
For c1cc(CN2CCOCC2)cc(Nc2ncc(C3CC3)c(NCCc3c[nH]cn3)n2)c1, the remaining activity was 14% (enzyme activity, inhibitor, radiometric; 1 µM).
For Cc1noc([C@H]2C[C@@H](c3ccc(C(F)(F)F)cc3)CN(C(=O)N3CCS(=O)(=O)C3)C2)n1, the remaining binding was 100% (cell-free assay, competition with immobilised ligand; 1 µM).
For Nc1ncnc2occ(-c3ccc(NC(=O)Nc4cc(C(F)(F)F)ccc4F)cc3)c12, the remaining signal was 22% (cell-free assay, inhibitor; 20 µM).
The remaining binding of C[C@@H]1CN(c2cc(-c3nn(C)c4ccc(OC5(C)CC5)cc34)ncn2)C[C@H](C)O1 is reported as 89% (cell-free assay, competition with immobilised ligand; 1 µM).
For O=C1NC(=O)c2cc(Nc3ccc(F)cc3)c(Nc3ccc(F)cc3)cc21, the remaining signal was 98.2% (cell-free assay; 0.5 µM).
With Cc1ccc(Nc2nccc(N(C)c3ccc4c(C)n(C)nc4c3)n2)cc1S(N)(=O)=O the inhibition was 27% (enzyme activity, inhibitor; 0.3 µM).
With CCCCNc1ncc2c(-c3ccc(F)cc3)nn(C[C@H]3CC[C@H](N)CC3)c2n1 the inhibition was 18% (target engagement in cells, inhibitor, chemoproteomics; 20 mM).
With O=C(NCCCNc1nc(Nc2cccc(NC(=O)N3CCCC3)c2)ncc1C1CC1)C1CCC1 the remaining activity was 6% (enzyme activity, inhibitor, radiometric; 1 µM).
The inhibition of COc1cc2ncnc(Nc3ccc(Oc4ccccc4)cc3C)c2cc1OC is reported as 7% (enzyme activity, inhibitor; 1 µM).
With O=C(Nc1cnc(Oc2ccc(F)cc2)nc1)N1CCc2ncccc2[C@@H]1c1ccc(F)cc1 the remaining binding was 90% (cell-free assay, competition with immobilised ligand; 1 µM).
NS(=O)(=O)c1ccc(CNc2nc(Nc3cccc(CN4CCOCC4)c3)ncc2C2CC2)cc1 has a remaining activity of 98% (enzyme activity, inhibitor, radiometric; 1 µM).
The inhibition of CN(C)C1CCN(CC#Cc2nn(C3CCCC3)c3nc(NCc4ccccc4)ncc23)C1 (stereo not shown) is reported as 3% (enzyme activity, inhibitor, FRET; 1 µM).
For Oc1cccc(-c2nc(N3CCOCC3)c3oc4ncccc4c3n2)c1, the remaining signal was 92.9% (cell-free assay; 0.5 µM).
For FC(F)(F)Oc1cccc(-c2cnc3ccc(-c4ccncc4)nn23)c1, the activity vs control was 106% (enzyme activity, inhibitor, radiometric; 1 µM).
O=C(NCCCNc1nc(Nc2cccc(NC(=O)N3CCCC3)c2)ncc1I)c1cccs1 has a remaining activity of 3% (enzyme activity, inhibitor, radiometric; 1 µM).
With CN1CCN(c2cnc3c(C4CCN(C(=O)c5ccc(OC(F)(F)F)cc5N)CC4)ncnc3c2)CC1 the remaining binding was 100% (cell-free assay, competition with immobilised ligand; 1 µM).
With NS(=O)(=O)c1ccc(CNc2nc(Nc3cccc(CN4CCOCC4)c3)ncc2Br)cc1 the remaining activity was 65% (enzyme activity, inhibitor, radiometric; 1 µM).
Cc1c(NC(=O)c2cc(C(N)=O)nc3cc(F)ccc23)c(C(F)(F)F)nn1Cc1ccc(C#N)cc1 has a remaining binding of 97% (cell-free assay, competition with immobilised ligand; 1 µM).
Cc1nn(CC(F)(F)F)cc1Nc1ncc(C2CC2)c(NCc2ccc(S(N)(=O)=O)cc2)n1 gave a remaining activity of 100% (enzyme activity, inhibitor, radiometric; 1 µM).
For CN1CC(Oc2cnc(C#N)cc2-c2ccn3nc(NC(=O)C4CC4)cc3c2)C1, the inhibition was -1% (enzyme activity, inhibitor; 1 µM).
COc1cc(Nc2cnc(C#N)c(O[C@H](C)CN(C)C)n2)ncc1-c1cnn(C)c1 has a remaining activity of 57% (enzyme activity, inhibitor, radiometric; 10 µM).
